Results as given in ChEMBL document CHEMBL1138631, “Synthesis and amine transporter affinities of novel phenyltropane derivatives as potential positron emission tomography (PET) imaging agents” (Bioorg Med Chem Lett, 2004).

Key:
[1] = molecular target: Monoamine transporters; serotonin & dopamine (Rattus norvegicus) (UniProt P31652+P23977); assay: Ratio of Ki for dopamine and serotonin transporters; type: protein assay
Method in brief: (§1)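 Selectivity calculated as Ki at SERT or NET divided by Ki at DAT. Ki values came from radioligand competition assays with tritiated ligands selective for each transporter in rat forebrain tissue preparations. A ratio above 1.0 means preference for DAT.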

[2] = molecular target: Sodium-dependent serotonin transporter (Rattus norvegicus, UniProt P31652); assay: Displacement of [3H]cyanoimiprimine from serotonin transporter of rat cerebral cortical homogenate
Sequence of Sodium-dependent serotonin transporter (P31652 whole entry): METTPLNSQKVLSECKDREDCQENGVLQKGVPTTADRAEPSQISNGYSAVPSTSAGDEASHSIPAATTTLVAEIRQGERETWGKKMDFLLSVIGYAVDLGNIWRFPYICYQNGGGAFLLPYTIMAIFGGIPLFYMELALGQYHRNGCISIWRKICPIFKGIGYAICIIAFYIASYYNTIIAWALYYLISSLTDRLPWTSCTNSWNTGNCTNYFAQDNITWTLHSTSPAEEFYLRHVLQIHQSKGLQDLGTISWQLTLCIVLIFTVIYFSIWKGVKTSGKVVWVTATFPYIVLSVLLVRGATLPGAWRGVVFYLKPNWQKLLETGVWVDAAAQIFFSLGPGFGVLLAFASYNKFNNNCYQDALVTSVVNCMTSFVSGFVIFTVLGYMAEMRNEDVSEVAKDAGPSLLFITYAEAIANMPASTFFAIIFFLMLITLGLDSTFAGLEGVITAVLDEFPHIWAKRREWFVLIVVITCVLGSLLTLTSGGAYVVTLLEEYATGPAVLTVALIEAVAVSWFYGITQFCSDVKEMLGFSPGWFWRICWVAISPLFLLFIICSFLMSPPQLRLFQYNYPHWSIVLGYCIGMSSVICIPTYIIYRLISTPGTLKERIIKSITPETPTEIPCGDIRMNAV
Method in brief: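 Rat cerebral cortical homogenates incubated with 0.71 nM [3H]cyanoimiprimine in a radioligand competition binding assay; affinity expressed as Ki in nM.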

[3] = molecular target: Sodium-dependent dopamine transporter (Homo sapiens, UniProt Q01959); assay: Inhibition of [18F]PET binding to dopamine transporter of human brain
Sequence of Sodium-dependent dopamine transporter (Homo sapiens, UniProt Q01959) (Q01959 whole entry): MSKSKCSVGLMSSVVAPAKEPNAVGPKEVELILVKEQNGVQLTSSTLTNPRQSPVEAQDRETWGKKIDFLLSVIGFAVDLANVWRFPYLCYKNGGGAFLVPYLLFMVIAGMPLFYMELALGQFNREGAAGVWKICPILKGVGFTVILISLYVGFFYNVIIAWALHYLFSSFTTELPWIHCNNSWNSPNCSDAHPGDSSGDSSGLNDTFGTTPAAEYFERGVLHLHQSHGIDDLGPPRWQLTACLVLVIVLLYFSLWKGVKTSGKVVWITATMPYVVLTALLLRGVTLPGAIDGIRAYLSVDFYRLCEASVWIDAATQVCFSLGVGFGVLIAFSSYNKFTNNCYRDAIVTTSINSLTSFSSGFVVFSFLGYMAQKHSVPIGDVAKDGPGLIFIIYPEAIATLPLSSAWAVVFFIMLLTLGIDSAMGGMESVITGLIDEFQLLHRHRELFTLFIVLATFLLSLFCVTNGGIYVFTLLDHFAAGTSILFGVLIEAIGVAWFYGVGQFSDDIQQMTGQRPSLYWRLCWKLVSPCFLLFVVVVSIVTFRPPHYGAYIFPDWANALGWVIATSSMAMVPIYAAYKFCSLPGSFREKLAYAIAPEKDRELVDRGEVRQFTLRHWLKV

[4] = molecular target: Sodium-dependent dopamine transporter (Rattus norvegicus, UniProt P23977); assay: Displacement of [3H]CIT from dopamine transporter of rat striatal homogenate
Sequence of Sodium-dependent dopamine transporter (Rattus norvegicus, UniProt P23977) (P23977 whole entry): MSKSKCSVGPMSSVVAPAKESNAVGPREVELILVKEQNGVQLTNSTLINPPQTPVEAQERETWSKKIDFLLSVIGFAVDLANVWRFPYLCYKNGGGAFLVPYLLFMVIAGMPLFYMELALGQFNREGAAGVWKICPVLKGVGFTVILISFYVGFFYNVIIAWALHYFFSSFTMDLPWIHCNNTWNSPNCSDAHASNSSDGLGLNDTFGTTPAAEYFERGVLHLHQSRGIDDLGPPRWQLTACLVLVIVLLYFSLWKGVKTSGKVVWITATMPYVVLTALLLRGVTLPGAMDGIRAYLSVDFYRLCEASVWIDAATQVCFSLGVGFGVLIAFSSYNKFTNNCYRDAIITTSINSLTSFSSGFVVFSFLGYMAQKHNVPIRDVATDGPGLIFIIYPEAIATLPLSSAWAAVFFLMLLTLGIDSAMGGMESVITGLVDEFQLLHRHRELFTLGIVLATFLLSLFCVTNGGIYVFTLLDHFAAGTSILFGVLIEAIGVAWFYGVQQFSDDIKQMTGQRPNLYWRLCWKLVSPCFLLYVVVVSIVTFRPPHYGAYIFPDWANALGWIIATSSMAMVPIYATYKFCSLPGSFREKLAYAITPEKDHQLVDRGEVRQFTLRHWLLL

[5] = molecular target: Norepinephrine transporter (Rattus norvegicus, UniProt Q9WTR4); assay: Displacement of [3H]-nisoxetine from norepinephrine transporter of rat cerebral corticex homogenate
Sequence of Norepinephrine transporter (Q9WTR4 whole entry): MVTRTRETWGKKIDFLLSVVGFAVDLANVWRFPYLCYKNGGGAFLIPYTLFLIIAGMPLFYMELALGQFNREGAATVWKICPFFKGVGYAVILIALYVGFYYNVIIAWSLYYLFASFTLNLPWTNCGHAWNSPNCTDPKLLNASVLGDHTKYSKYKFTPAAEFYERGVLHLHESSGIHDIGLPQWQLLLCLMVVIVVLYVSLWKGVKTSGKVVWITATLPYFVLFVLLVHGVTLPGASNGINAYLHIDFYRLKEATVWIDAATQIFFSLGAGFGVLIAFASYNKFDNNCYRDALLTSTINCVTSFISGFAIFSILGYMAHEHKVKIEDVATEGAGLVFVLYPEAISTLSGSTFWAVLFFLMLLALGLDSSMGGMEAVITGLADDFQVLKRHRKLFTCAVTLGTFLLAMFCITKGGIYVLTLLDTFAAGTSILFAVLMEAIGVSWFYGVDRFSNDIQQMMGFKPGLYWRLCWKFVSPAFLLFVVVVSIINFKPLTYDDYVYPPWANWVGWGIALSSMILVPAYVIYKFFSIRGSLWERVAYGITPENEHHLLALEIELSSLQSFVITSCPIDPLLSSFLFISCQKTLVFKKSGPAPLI
Method in brief: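 Competition binding in rat cerebral cortical homogenates incubated with 0.35 nM [3H]nisoxetine; Ki reported in nM.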

[6] = molecular target: Monoamine transporters; Norepininephrine & dopamine (Rattus norvegicus) (UniProt P23977+Q9WTR4); assay: Ratio of Ki for dopamine and norepinephrine transporters; type: protein assay; method in brief: as §1

Sequence of Monoamine transporters; serotonin & dopamine (Rattus norvegicus) (P23977 whole entry, looked up): as the sequence (P23977 whole entry) above
Sequence of Monoamine transporters; serotonin & dopamine (Rattus norvegicus) (P31652 whole entry, looked up): as the sequence (P31652 whole entry) above

SMILES	Selectivity [1]	Ki [2]	Ki [3]	Ki [4]	Ki [5]	Selectivity [6]
O=C(OCCF)C1C2CCC(CC1c1ccc(I)cc1)N2 (stereo not given)	0.21	0.18 nM	5 nM	0.85 nM		
O=C(OCCF)C1C2CCC(CC1c1ccc(Br)cc1)N2 (stereo not given)	0.42	0.24 nM	5 nM	0.57 nM	15.2 nM	26.7
COC(=O)C1C(c2ccc(Br)cc2)CC2CCC1N2CCCF (stereo not given)	10.9					58.9
COC(=O)C1C(c2ccc(Br)cc2)CC2CCC1N2C (stereo not given)	0.06	4.95 nM		0.3 nM	15.3 nM	0.02
CN1C2CCC1C(C(=O)NCCF)C(c1ccc(I)cc1)C2 (stereo not given)	0.69	30.8 nM		44.5 nM	> 10000 nM	> 225
CN1C2CCC1C(C(=O)OCCF)C(c1ccc(I)cc1)C2 (stereo not given)	4.3	4.02 nM			116 nM	125
CN1C2CCC1C(C(=O)OCCF)C(c1ccc(Br)cc1)C2 (stereo not given)	2.19	5.1 nM	5 nM	2.33 nM	280 nM	120
O=C(OCCF)C1C(c2ccc(Br)cc2)CC2CCC1N2CCCF (stereo not given)	1.72	18.3 nM		10.6 nM	2.03 nM	0.19
O=C(OCCCF)C1C2CCC(CC1c1ccc(Br)cc1)N2 (stereo not given)	0.42	0.3 nM	5 nM	0.72 nM	8.85 nM	12.3
CN1C2CCC1C(C(=O)OCCCF)C(c1ccc(Br)cc1)C2 (stereo not given)	1.5	2.86 nM	5 nM	1.91 nM	244 nM	128
COC(=O)C1C2CCC(CC1c1ccc(Br)cc1)N2 (stereo not given)		0.95 nM		0.52 nM	1.02 nM	
CN1C2CCC1C(C(=O)NCCF)C(c1ccc(Br)cc1)C2 (stereo not given)	1.51	38.7 nM		25.7 nM		
